Reference: ChEMBL document CHEMBL1143577, “Syntheses and biological activities of rebeccamycin analogues with uncommon sugars” (J Med Chem, 2005)

What was measured:
K562 = test: Inhibitory concentration against […] leukemia cell line in MTS assay; type: functional, cell-based; conditions: Homo sapiens
Outline: (§1)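 Cells grown in RPMI 1640 with 10% FBS, 1% nonessential amino acids, penicillin-streptomycin, 37 °C, 5% CO2. Exponentially growing cells were then exposed to a range of compound concentrations for 72 h. MTS (2 mg/mL) plus PMS (25 µM) was added for 3 h, and absorbance was read at 490 nm. IC50 came from dose-response curves of % growth versus untreated control.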

SW-620 = test: Inhibitory concentration against SW620 colorectal carcinoma cell line in MTS assay; type: functional, cell-based, Homo sapiens; outline: as §1

SMILES	IC50 (K562)	IC50 (SW-620; Homo sapiens, SW-620)	IC50 (SW-620; sw-620)
CC1OC(n2c3ccccc3c3c4c(c5c6ccccc6[nH]c5c32)C(=O)OC4=O)CC(N)C1O (stereo not drawn)	55 µM	> 100 µM	
CC1OC(n2c3ccccc3c3c4c(c5c6ccccc6[nH]c5c32)C(=O)N(N)C4=O)CC(O)C1O (stereo not drawn)	> 100 µM	> 100 µM	
CN1C(=O)c2c(c3c4ccccc4[nH]c3c3[nH]c4ccccc4c23)C1=O	40 µM	> 100 µM	
O=C1c2c(c3c4ccccc4n(C4OC(COCc5ccccc5)C(OCc5ccccc5)C(OCc5ccccc5)C4OCc4ccccc4)c3c3[nH]c4ccccc4c23)C(=O)N1CCCn1ccnc1 (stereo not drawn)	> 50 µM	> 50 µM	
CC1OC(n2c3ccccc3c3c4c(c5c6ccccc6[nH]c5c32)C(=O)OC4=O)CC(NCc2ccccc2)C1O (stereo not drawn)	53 µM	76 µM	
CC1OC(n2c3ccccc3c3c4c(c5c6ccccc6[nH]c5c32)C(=O)N(C)C4=O)CC(NCc2ccccc2)C1O (stereo not drawn)	34 µM	> 100 µM	
CC1OC(n2c3ccccc3c3c4c(c5c6ccccc6[nH]c5c32)C(=O)N(C)C4=O)CC(O)C1O (stereo in doubt; 6)			34 µM

More lines, in order of falling IC50 (K562), values ahead:

IC50 (K562)	IC50 (SW-620; Homo sapiens, SW-620)	IC50 (SW-620; sw-620)	SMILES
26 µM	24 µM		CC1OC(n2c3ccccc3c3c4c(c5c6ccccc6[nH]c5c32)C(=O)N(C)C4=O)CC(O)C1O (stereo in doubt; 5)
12 µM	13 µM		CN1C(=O)c2c(c3c4ccccc4n(C4CC(O)C(O)C(CO)O4)c3c3[nH]c4ccccc4c23)C1=O (stereo not drawn)
6 µM	4 µM		CO[C@H]1[C@H](O)[C@@H](O)[C@H](n2c3c(Cl)cccc3c3c4c(c5c6cccc(Cl)c6[nH]c5c32)C(=O)NC4=O)O[C@@H]1CO [REBECCAMYCIN]
4 µM	2 µM		O=C1c2c(c3c4ccccc4n(C4OC(CO)C(O)C(O)C4O)c3c3[nH]c4ccccc4c23)C(=O)N1CCCn1ccnc1 (stereo not drawn)
3 µM	5 µM		CN1C(=O)c2c(c3c4ccccc4n(C4OC(CO)C(O)C(O)C4O)c3c3[nH]c4ccccc4c23)C1=O (stereo not drawn)
